Drawing on ChEMBL document CHEMBL1143909, “Novel cholesterol biosynthesis inhibitors targeting human lanosterol 14alpha-demethylase (CYP51)” (Bioorg Med Chem, 2008), this text covers Kd and Activity for eight compounds.

As usually defined, the Kd is the free concentration of one partner at which half of the binding sites on the other are occupied at equilibrium, for simple one-to-one binding.

Active and inactive are the calls of the source. No cut-off for these calls is given here. Where only a bound is given, the exact number is not on record here.

Test [1] has as its target T1, Lanosterol 14-alpha demethylase (Homo sapiens, UniProt Q16850).
T1 sequence (Q16850 whole entry): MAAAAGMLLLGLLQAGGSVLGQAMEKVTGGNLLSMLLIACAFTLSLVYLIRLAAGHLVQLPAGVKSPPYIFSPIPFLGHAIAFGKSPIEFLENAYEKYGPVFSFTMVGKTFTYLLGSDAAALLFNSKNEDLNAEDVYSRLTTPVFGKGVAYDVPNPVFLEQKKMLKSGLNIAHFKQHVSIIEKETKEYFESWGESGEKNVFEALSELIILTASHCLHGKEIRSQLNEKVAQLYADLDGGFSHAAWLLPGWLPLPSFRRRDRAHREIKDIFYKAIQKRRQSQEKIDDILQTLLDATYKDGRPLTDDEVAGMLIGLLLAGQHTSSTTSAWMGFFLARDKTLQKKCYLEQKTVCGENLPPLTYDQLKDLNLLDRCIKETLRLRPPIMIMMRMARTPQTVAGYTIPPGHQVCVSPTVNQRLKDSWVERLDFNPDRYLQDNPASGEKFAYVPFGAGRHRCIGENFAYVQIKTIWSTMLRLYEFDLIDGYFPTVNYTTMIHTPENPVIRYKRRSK
The test is described as follows: Binding affinity to human His-tagged CYP51 expressed in Escherichia coli. An outline of the steps: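 Purified His-tagged human CYP51 titrated with inhibitor at room temperature in 50 mM phosphate, 100 mM NaCl, 0.1 mM EDTA, 10% glycerol. Difference spectra recorded 350-500 nm; A412–A432 plotted against inhibitor concentration. Enzyme 0.5 or 2 µM, titration ranges 0.25-400 µM depending on compound. Apparent Kd from hyperbolic nonlinear fit of free inhibitor; three repeats per compound.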

Another test deals with HepG2. The experiment in a line: Ex vivo inhibition of CYP51 mediated cholesterol biosynthesis in human HepG2 cells assessed as increase in lanosterol accumulation at 10 uM relative to control.
The target in test [2] is T2, Delta(14)-sterol reductase TM7SF2 (Homo sapiens) (UniProt O76062).
T2 sequence (whole entry): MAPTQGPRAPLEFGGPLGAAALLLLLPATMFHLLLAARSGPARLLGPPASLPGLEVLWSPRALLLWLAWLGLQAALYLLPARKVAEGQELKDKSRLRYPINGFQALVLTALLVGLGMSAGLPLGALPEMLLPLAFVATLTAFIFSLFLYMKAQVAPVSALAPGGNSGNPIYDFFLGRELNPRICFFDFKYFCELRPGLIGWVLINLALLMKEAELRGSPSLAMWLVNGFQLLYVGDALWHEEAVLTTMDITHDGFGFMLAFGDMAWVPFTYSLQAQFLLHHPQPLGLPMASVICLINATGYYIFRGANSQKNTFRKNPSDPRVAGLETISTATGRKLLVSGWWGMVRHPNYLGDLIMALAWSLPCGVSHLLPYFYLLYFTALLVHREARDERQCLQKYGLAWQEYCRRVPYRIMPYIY
The experiment in a line: Inhibition of Delta-(14)-sterol reductase in human HepG2 cells assessed as accumulation of FF-MAS. Format: cell-based. The essentials: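 HepG2 cells grown 24 h at 37 °C, 5% CO2 in DMEM high with 5% calf serum, then 10 µM compound for 24 h. Fresh medium with [3H]acetate (40 µCi/ml) for 4 h. Sterols extracted from homogenate with ergosterol internal standard, separated by reversed-phase HPLC (100% acetonitrile, 40 °C) with radioactivity detection. Read as ratios to untreated cells: two experiments × two replicas, mean of 8 ratios ± SD.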

Regarding `Br.CCCN(CCc1ccc(F)c(F)c1)CC(O)c1cccnc1` (centres undefined), binding in test [1] was characterised by a dissociation constant (Kd) of 27 µM. Further, the Activity with HepG2 is 1.9.
The matching figures for `Br.CCCN(CCc1ccc(OC)c(OC)c1)CC(O)c1cccnc1` (centres undefined): 29.2 µM and 1.8.
Taken in the same sequence, the figures for `Br.CCCN(CCc1ccc(Cl)c(Cl)c1)CC(O)c1cc(C)ccn1` (centres undefined) were over 1000 µM and 1.2.
`CC(=O)N1CCN(c2ccc(OC[C@H]3CO[C@](Cn4ccnc4)(c4ccc(Cl)cc4Cl)O3)cc2)CC1` [KETOCONAZOLE] registered a Kd in test [1] of 0.11 µM.
`Br.CCCN(CCc1cccnc1)CC(O)c1cccnc1` (centres undefined) yielded a Kd in test [1] of 260 µM. In addition, the Activity in the test on HepG2 is 1.
`Br.CCCN(CCc1ccc2ccccc2c1)CC(O)c1cccnc1` (centres undefined): the Kd in test [1] was 0.34 µM. Further, the Activity with HepG2 is on record as 5.
Taken in the same sequence, the figures for `Br.CCCN(CCc1ccc(Cl)c(Cl)c1)CC(O)c1cccnc1` (centres undefined) were 0.4 µM and 6.
For the compound `CCCN(CCc1cccnc1)CCc1cccc(F)c1`, the result in test [2] was Active.
